From ChEMBL document CHEMBL5344428, “Discovery, Crystallographic Studies, and Mechanistic Investigations of Novel Phenylalanine Derivatives Bearing a Quinazolin-4-one Scaffold as Potent HIV Capsid Modulators” (J Med Chem, 2023)

Tests used:
[1] = test system: Human immunodeficiency virus 2; assay: Antiviral activity against HIV-2 ROD infected in human MT4 cells assessed as protection against virus induced cytopathic effect; assay type: functional, organism-based; conditions: Human immunodeficiency virus 2, ROD
How it was run: (§1)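 MT-4 cells were infected with HIV-1 IIIB or HIV-2 ROD, and cell viability was read by MTT. […] Each value was run in at least triplicate and averaged from at least three independent experiments.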

[2] = Selectivity index, ratio of CC50 for cytotoxicity against human MT4 cells to EC50 for antiviral activity against HIV2 ROD infected in human MT4 cells; assay type: toxicity, cell-based; conditions: read-out: Ratio CC50/EC50
How it was run: (§2)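 SI is CC50 divided by EC50. CC50 comes from MTT viability of uninfected MT-4 cells. EC50 comes from MTT-read protection of MT-4 cells infected with HIV-1 IIIB or HIV-2 ROD. Each value was run in at least triplicate.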

[3] = Selectivity ratio of EC50 for antiviral activity against HIV1 IIIB infected in human MT4 cells to EC50 for antiviral activity against HIV2 ROD infected in human MT4 cells; assay type: toxicity, cell-based
How it was run: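 Ratio is EC50 against HIV-1 IIIB divided by EC50 against HIV-2 ROD. Both EC50 values come from MTT-read protection of infected MT-4 cells.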

[4] = Selectivity index, ratio of CC50 for cytotoxicity against human MT4 cells to EC50 for antiviral activity against HIV1 IIIB infected in human MT4 cells; assay type: toxicity, cell-based; conditions: read-out: Ratio CC50/EC50; how it was run: as §2
[5] = test system: Human immunodeficiency virus 1; assay: Antiviral activity against HIV-1 IIIB infected in human MT4 cells assessed as protection against virus induced cytopathic effect; assay type: functional, organism-based; conditions: Human immunodeficiency virus 1, IIIB; how it was run: as §1
[6] = Cytotoxicity against human MT4 cells assessed as reduction in cell viability; assay type: toxicity, cell-based
How it was run: (§3)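 Uninfected MT-4 cells were exposed to compound, and viability was read by the MTT method. […] Each value was run in at least triplicate and averaged from at least three independent experiments.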

[7] = test system: Human immunodeficiency virus 1; assay: Antiviral activity against HIV1 IIIB infected in human MT4 cells assessed as reduction in virus induced cytopathic effect measured after 5 days by MTT assay; assay type: functional, organism-based; conditions: Human immunodeficiency virus 1, IIIB, MT4, 120 h; how it was run: as §1
[8] = test system: Human immunodeficiency virus 2; assay: Antiviral activity against HIV2 ROD infected in human MT4 cells assessed as reduction in virus induced cytopathic effect measured after 5 days by MTT assay; assay type: functional, organism-based; conditions: Human immunodeficiency virus 2, ROD, MT4, 120 h; how it was run: as §1
MT4 = assay: (§4) Cytotoxicity against human MT4 cells assessed as reduction in cell viability incubated for 5 days by MTT assay; assay type: toxicity, cell-based; conditions: mt4, 120 h, time 5 day; how it was run: as §3
[9] = as §4; assay type: toxicity, cell-based; conditions: MT4 cells, time 5 day; how it was run: as §3

| Compound | EC50 [1] [µM] | selectivity ratio [2] | Ratio EC50 [3] | selectivity ratio [4] | EC50 [5] [µM] | CC50 [6] [µM] | EC50 [7] [µM] | EC50 [8] [µM] | CC50 (MT4) [µM] | CC50 at 120 h [9] [µM] |
| --- | --- | --- | --- | --- | --- | --- | --- | --- | --- | --- |
| COc1ccc(N(C)C(=O)[C@H](Cc2cc(F)cc(F)c2)NC(=O)CN2CCN(S(=O)(=O)c3ccc(NC(C)=O)cc3)CC2)cc1 | 0.03 | 3050 | 7 | 436 | 0.21 | 91.6 | – | – | – | – |
| COc1ccc(N(C)C(=O)[C@H](Cc2cc(F)cc(F)c2)NC(=O)CN2CCN(S(=O)(=O)c3ccccc3[N+](=O)[O-])CC2)cc1 | 1.19 | 79.7 | 2.39 | 33.4 | 2.84 | 94.9 | – | – | – | – |
| COc1ccc(N(C)C(=O)[C@H](Cc2cc(F)cc(F)c2)NC(=O)CN2CCN(S(=O)(=O)c3cccc([N+](=O)[O-])c3)CC2)cc1 | 0.17 | 493 | 8.76 | 56.3 | 1.49 | 83.9 | – | – | – | – |
| COc1ccc(N(C)C(=O)[C@H](Cc2cc(F)cc(F)c2)NC(=O)CN2CCN(S(=O)(=O)c3ccc([N+](=O)[O-])cc3)CC2)cc1 | 0.48 | 30.9 | 2.1 | 14.7 | 1.01 | 14.8 | – | – | – | – |
| COc1ccc(N(C)C(=O)[C@H](Cc2cc(F)cc(F)c2)NC(=O)CN2CCN(S(=O)(=O)c3ccc(Cl)cc3)CC2)cc1 | 0.44 | 20.6 | 2.11 | 9.73 | 0.93 | 9.05 | – | – | – | – |
| COc1ccc(N(C)C(=O)[C@H](Cc2cc(F)cc(F)c2)NC(=O)CN2CCN(S(=O)(=O)c3ccc(Br)cc3)CC2)cc1 | 0.35 | 37.8 | 2.46 | 15.4 | 0.86 | 13.2 | – | – | – | – |
| O=C(CN1CCN(S(=O)(=O)c2ccc([N+](=O)[O-])cc2)CC1)N[C@@H](Cc1cc(F)cc(F)c1)c1nc2ccccc2c(=O)n1-c1ccc(S(=O)(=O)N2CCS(=O)(=O)CC2)cc1 | – | > 70.6 | 1.54 | > 45.6 | – | – | 3.04 | 1.97 | > 139 | – |
| COc1ccc(N(C)C(=O)[C@H](Cc2cc(F)cc(F)c2)NC(=O)CN2CCN(S(=O)(=O)c3ccccc3)CC2)cc1 | 0.1 | 1140 | 2 | 570 | 0.2 | 114 | – | – | – | – |
| COc1ccc(N(C)C(=O)[C@H](Cc2cc(F)cc(F)c2)NC(=O)CN2CCN(S(=O)(=O)c3ccccc3F)CC2)cc1 | 0.09 | 2010 | 2 | 1000 | 0.18 | 181 | – | – | – | – |
| COc1ccc(N(C)C(=O)[C@H](Cc2cc(F)cc(F)c2)NC(=O)CN2CCN(S(=O)(=O)c3ccccc3N)CC2)cc1 | 0.14 | 454 | 3.71 | 122 | 0.52 | 63.6 | – | – | – | – |
| COc1ccc(N(C)C(=O)[C@H](Cc2cc(F)cc(F)c2)NC(=O)CN2CCN(S(=O)(=O)c3ccc(C)cc3)CC2)cc1 | 0.12 | > 1700 | 7.58 | > 224 | 0.91 | > 204 | – | – | – | – |
| COc1ccc(-n2c([C@H](Cc3ccccc3)NC(=O)CN3CCN(S(=O)(=O)c4ccc([N+](=O)[O-])cc4)CC3=O)nc3ccccc3c2=O)cc1 | – | > 312 | 2.65 | > 119 | – | – | 1.51 | 0.57 | > 179 | – |
| COc1ccc(N(C)C(=O)[C@H](Cc2cc(F)cc(F)c2)NC(=O)CN2CCN(S(=O)(=O)c3ccc(N)cc3)CC2)cc1 | 0.05 | 2340 | 2.4 | 977 | 0.12 | 117 | – | – | – | – |
| COc1ccc(N(C)C(=O)[C@H](Cc2cc(F)cc(F)c2)NC(=O)CN(Cc2ccc(F)cc2)C(=O)Cc2ccc(B3OC(C)(C)C(C)(C)O3)cc2)cc1 | – | 5 | 0.89 | 6 | – | – | 11.7 | 13.2 | – | 65.4 |
| COc1ccc(N(C)C(=O)[C@H](Cc2cc(F)cc(F)c2)NC(=O)CN2CCN(S(=O)(=O)c3cccc(N)c3)CC2)cc1 | 0.11 | 987 | 1.45 | 679 | 0.16 | 109 | – | – | – | – |
| COc1ccc(N(C)C(=O)[C@H](Cc2cc(F)cc(F)c2)NC(=O)CN2CCN(S(=O)(=O)c3ccc(F)cc3)CC2)cc1 | 0.36 | 53.3 | 2.19 | 24.3 | 0.79 | 19.2 | – | – | – | – |
| COc1ccc(-n2c([C@H](Cc3ccccc3)NC(=O)CN3CCN(S(=O)(=O)c4ccc(N)cc4)CC3)nc3cc(Cl)ccc3c2=O)cc1 | – | > 1740 | 6.1 | > 291 | – | – | 0.61 | 0.1 | – | > 178 |
| COc1ccc(-n2c(SCc3ncccn3)nnc2[C@H](Cc2ccccc2)NC(=O)Cc2c(C)[nH]c3ccccc23)cc1 | – | 14 | 0.24 | 58 | – | – | 1.81 | 7.43 | – | 106 |
| COc1ccc(N(C)C(=O)[C@H](Cc2ccccc2)NC(=O)Cn2ccc(NC(=O)c3ccccc3F)cc2=O)cc1 | – | 10.3 | 2.26 | 4.55 | – | – | 17.9 | 7.92 | – | 81.4 |
| COc1ccc(-n2c(SCc3cncs3)nnc2[C@H](Cc2ccccc2)NC(=O)Cc2c(C)[nH]c3ccccc23)cc1 | – | 9 | 0.23 | 38 | – | – | 0.9 | 3.98 | – | 33.9 |
| COc1ccc(N(C)C(=O)[C@H](Cc2ccccc2)NC(=O)Cn2ccc(NC(=O)c3ccc(C#N)cc3)cc2=O)cc1 | – | 7.69 | 0.94 | 8.18 | – | – | 16.8 | 17.8 | – | 137 |
| COC(=O)c1ccc(C(=O)Nc2ccn(CC(=O)N[C@@H](Cc3ccccc3)C(=O)N(C)c3ccc(OC)cc3)c(=O)c2)cc1 | – | 6.31 | 1.25 | 5.04 | – | – | 19.1 | 15.2 | – | 96.2 |
| COc1ccc(N(C)C(=O)[C@H](Cc2cc(F)cc(F)c2)NC(=O)CN2CCN(S(=O)(=O)c3cccc(F)c3)CC2)cc1 | 0.12 | > 1690 | 2 | > 843 | 0.24 | > 202 | – | – | – | – |
